Assay results from paper PMC5203969 (Clinical cancer research : an official journal of the …, 2016).
Read-outs that look alike come from different tables or passages of the source.

Assays:
[1] = system: NTRK1 autophosphorylation in CUTO-3 cells (MPRIP-NTRK1); assay: Western blot of NTRK1 autophosphorylation in CUTO-3 cells; assay type: cell-based, human; conditions: 6 hours, dovitinib at 1000 nM
Method in brief: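 CUTO-3 cells (MPRIP-NTRK1, patient-derived) were treated with inhibitor for 6 hours. They were lysed for 30 min in 0.1% Triton X-100 plus protease inhibitor. Lysates were run on 4–12% Bis-Tris gels and transferred to PVDF. Membranes were blocked in 5% milk, then probed with primary antibody at 1:1,000 and secondary at 1:5,000.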

F589V CD74-NTRK1 = assay type: cell-based; conditions: 293 cells transiently transfected with wild-type and F589V CD74-NTRK1
[2] = system: NTRK1 autophosphorylation in NIH-3T3 cells transformed with FLAG-tagged CD74-NTRK1; assay type: cell-based; conditions: 6 hours, western blot
CUTO-3 cells = assay: Proliferation of CUTO-3 tumor cells; assay type: cell-based, human
Parental Ba/F3 cells = assay: Proliferation of parental Ba/F3 cells grown in the presence of IL-3; assay type: cell-based, murine; conditions: read-out: IC50 Parental Ba/F3
Method in brief: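 Parental Ba/F3 cells are immortalized murine bone-marrow pro-B cells. They were incubated with test compound for 72 hours, and viability was measured by CellTiter Glo. Final DMSO was under 0.5%.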

[3] = observed in clinical trials; cited from earlier work
prostate cancer = conditions: cited from earlier work
RET-rearranged NSCLC = conditions: of 3 patients with RET-rearranged NSCLC; cited from earlier work
[4] = system: ROS1-rearranged metastatic lung adenocarcinoma; assay: Treatment of one patient with ROS1-rearranged metastatic lung adenocarcinoma
[5] = system: ROS1 autophosphorylation and ERK in CD74-ROS1 L2026M transformed Ba/F3 cells; assay: Western blot of ROS1; assay type: cell-based, murine
medullary thyroid cancer = conditions: cited from earlier work
[6] = system: ROS1 autophosphorylation and ERK in CD74-ROS1 wild-type transformed Ba/F3 cells; assay: Western blot of ROS1; assay type: cell-based, murine
[7] = system: ROS1 autophosphorylation and ERK in CD74-ROS1 G2032R transformed Ba/F3 cells; assay: Western blot of ROS1; assay type: cell-based, murine
[8] = molecular target: Ba/F3 cells transformed with CD74-ROS1 (wild-type) (Homo sapiens, UniProt P04233+P08922); assay: Proliferation of Ba/F3 cells transformed with CD74-ROS1 wild-type; assay type: cell-based, murine; conditions: peak plasma level obtained through FDA-approved oral dosing
Ba/F3 cells transformed with CD74-ROS1 (wild-type), sequence (P08922 1883-2347 limits assumed, one chain of several): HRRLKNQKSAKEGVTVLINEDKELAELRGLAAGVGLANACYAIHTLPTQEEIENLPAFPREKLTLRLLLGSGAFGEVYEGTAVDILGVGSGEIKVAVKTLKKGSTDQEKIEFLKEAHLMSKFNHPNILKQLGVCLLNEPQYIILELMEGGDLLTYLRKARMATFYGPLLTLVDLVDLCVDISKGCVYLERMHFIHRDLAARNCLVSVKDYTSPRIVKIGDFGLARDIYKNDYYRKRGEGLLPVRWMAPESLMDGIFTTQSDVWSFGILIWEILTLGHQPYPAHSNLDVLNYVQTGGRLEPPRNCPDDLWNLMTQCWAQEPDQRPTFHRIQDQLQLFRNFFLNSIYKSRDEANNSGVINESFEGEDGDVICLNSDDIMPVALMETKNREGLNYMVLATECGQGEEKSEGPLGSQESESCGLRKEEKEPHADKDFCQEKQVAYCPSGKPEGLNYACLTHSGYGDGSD

HCC78 NSCLC cell line = assay: Proliferation of HCC78 NSCLC cell line; assay type: cell-based, human
Method in brief: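 HCC-78 cells were obtained from ATCC (STR-authenticated) and passaged under 6 months. Cells were exposed to test compound for 72 hours, and viability was read by CellTiter Glo luminescence.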

ROS1-rearranged NSCLC = conditions: phase II; cited from earlier work
[9] = Homo sapiens, CUTO-3, read-out: IC50 inhibition of CUTO-3 cells, proliferation
[10] = read-out: IC50 inhibition of CUTO-3 cells, proliferation
[11] = Homo sapiens, HCC78, read-out: IC50 inhibition of the HCC78 NSCLC cell line

**Q.** For `C[C@]12O[C@H](C[C@]1(O)CO)n1c3ccccc3c3c4c(c5c6ccccc6n2c5c31)CNC4=O` [lestaurtinib, Lestaurtinib], which “inhibition of NTRK1 autophosphorylation” value [1] is on record?
**A.** The value was “inhibited NTRK1 autophosphorylation”.

**Q.** What about the “effect of F589V mutation on inhibition of NTRK1 autophosphorylation” value (F589V CD74-NTRK1) of the same molecule?
**A.** Its value is “did not affect inhibition of NTRK1 autophosphorylation”.

**Q.** What about the “inhibition of NTRK1 autophosphorylation” value [2] of the same molecule?
**A.** The value was “inhibit NTRK1 autophosphorylation”.

**Q.** What about the IC50 (CUTO-3 cells; [9]) of the same molecule?
**A.** Its IC50 is 3.5 nM.

**Q.** What about the IC50 (CUTO-3 cells; [10]) of the same molecule?
**A.** Its IC50 is 3 nM.

**Q.** And the IC50 (Parental Ba/F3 cells; Mus musculus, BaF3, 72 h)?
**A.** The IC50 was 3.4 µM.

**Q.** With `CN1CCN(c2ccc3nc(-c4c(N)c5c(F)cccc5[nH]c4=O)[nH]c3c2)CC1` [dovitinib, Dovitinib] as the molecule, how does the “inhibition of NTRK1 autophosphorylation” value [1] read?
**A.** The value was “partial inhibition”.

**Q.** What about the “peak plasma level with oral dosing” value [3] of the same molecule?
**A.** Its value is 568 nM.

**Q.** And the “inhibition of NTRK1 autophosphorylation” value [2]?
**A.** The value was “weaker than would be suggested by its IC50 value”.

**Q.** And the IC50 (CUTO-3 cells; [9])?
**A.** Its IC50 is 170 nM.

**Q.** And the IC50 (Parental Ba/F3 cells; Mus musculus, BaF3, 72 h)?
**A.** Its IC50 is 4.2 µM.

**Q.** For `COc1cc2nccc(Oc3ccc(NC(=O)C4(C(=O)Nc5ccc(F)cc5)CC4)cc3)c2cc1OC` [Cabozantinib, cabozantinib], which discontinuation rate (prostate cancer; 40 mg group) is on record?
**A.** The discontinuation rate was 18%.

**Q.** And the “rate of dose reduction” value (prostate cancer; 40 mg group)?
**A.** Its value is 31%.

**Q.** What about the discontinuation rate (prostate cancer; 100 mg group) of the same molecule?
**A.** The discontinuation rate was 25%.

**Q.** What about the “rate of dose reduction” value (prostate cancer; 100 mg group) of the same molecule?
**A.** The value was 84%.

**Q.** And the “patients with a partial response” value (RET-rearranged NSCLC)?
**A.** Its value is 2 patients.

**Q.** And the “patients with stable disease” value (RET-rearranged NSCLC)?
**A.** Its value is 1 patient.

**Q.** What about the “right lower lobe lesion size on CT” value ([4]; 4 weeks after initiation of cabozantinib, from 1.7 cm) of the same molecule?
**A.** The value was 1.4 cm.

**Q.** What about the fatigue ([4]; single patient, after approximately 3 weeks on treatment) of the same molecule?
**A.** The fatigue was “grade II”.

**Q.** What about the palmar-plantar erythrodysesthesia ([4]; single patient, after approximately 3 weeks on treatment, 140 to 80 mg daily) of the same molecule?
**A.** The palmar-plantar erythrodysesthesia was “grade III”.

**Q.** What about the “phosphorylation of ROS1 and ERK” value [5] of the same molecule?
**A.** The value was “a decrease is seen in the phosphorylation of ROS1 and ERK”.

**Q.** What about the patients with dose-reductions (medullary thyroid cancer; medullary thyroid cancer study) of the same molecule?
**A.** The patients with dose-reductions was 79%.

**Q.** What about the progression-free survival (medullary thyroid cancer; medullary thyroid cancer, vs. 4 months placebo) of the same molecule?
**A.** The progression-free survival was 11.2 months.

**Q.** And the “patients with doses held” value (medullary thyroid cancer; medullary thyroid cancer)?
**A.** The value was 65%.

**Q.** What about the “patients with discontinuation due to adverse events” value (medullary thyroid cancer; phase III thyroid cancer study) of the same molecule?
**A.** The value was 16%.

**Q.** And the “phosphorylation of ROS1 and ERK” value [6]?
**A.** The value was “a decrease is seen in the phosphorylation of ROS1 and ERK”.

**Q.** What about the “phosphorylation of ROS1 and ERK” value [7] of the same molecule?
**A.** Its value is “a decrease is seen in the phosphorylation of ROS1 and ERK”.

**Q.** And the “fold by which inhibitory concentrations are below the peak plasma level” value [8]?
**A.** The value was ~ 50 fold.

**Q.** What about the IC50 (HCC78 NSCLC cell line; [11]) of the same molecule?
**A.** Its IC50 is 1360 nM.

**Q.** With `Cc1cc(Nc2ncc(Cl)c(Nc3ccccc3S(=O)(=O)C(C)C)n2)c(OC(C)C)cc1C1CCNCC1` [Ceritinib] as the molecule, how does the IC50 (HCC78 NSCLC cell line; [11]) read?
**A.** Its IC50 is 530 nM.

**Q.** What does the source list for `COc1cc2c(Oc3ccc(NC(=O)C4(C(=O)Nc5ccc(F)cc5)CC4)cc3F)ccnc2cc1OCCCN1CCOCC1` [Foretinib, foretinib]?
**A.** phosphorylation of ROS1 and ERK [5]: a decrease is seen in the phosphorylation of ROS1 and ERK; phosphorylation of ROS1 and ERK [6]: a decrease is seen in the phosphorylation of ROS1 and ERK; phosphorylation of ROS1 and ERK [7]: a decrease is seen in the phosphorylation of ROS1 and ERK; IC50 (HCC78 NSCLC cell line; [11]): 460 nM

**Q.** Which results are given for `Cc1cc(N2CCOCC2)cc2[nH]c(-c3c(NC[C@@H](O)c4cccc(Cl)c4)cc[nH]c3=O)nc12` [BMS-536924]?
**A.** inhibition of NTRK1 autophosphorylation [1]: inhibited NTRK1 autophosphorylation; effect of F589V mutation on inhibition of NTRK1 autophosphorylation (F589V CD74-NTRK1): did not affect inhibition of NTRK1 autophosphorylation; inhibition of NTRK1 autophosphorylation [2]: inhibit NTRK1 autophosphorylation; IC50 (CUTO-3 cells; [10]): 34 nM; IC50 (Parental Ba/F3 cells; parental Ba/F3 cells, 72 hours): 2.75 µM

**Q.** With `COc1cc(N2CCC(N3CCN(C)CC3)CC2)ccc1Nc1ncc(Cl)c(Nc2ccccc2P(C)(C)=O)n1` [Brigatinib, brigatinib] as the molecule, how does the “phosphorylation of ROS1 and ERK” value [5] read?
**A.** Its value is “inhibits the phosphorylation of ROS1 and ERK”.

**Q.** What about the “phosphorylation of ROS1 and ERK” value [6] of the same molecule?
**A.** The value was “inhibits the phosphorylation of ROS1 and ERK”.

**Q.** What about the “phosphorylation of ROS1 and ERK” value [7] of the same molecule?
**A.** Its value is “less activity seen”.

**Q.** What about the IC50 (HCC78 NSCLC cell line; [11]) of the same molecule?
**A.** Its IC50 is 2200 nM.

**Q.** With `C[C@@H](Oc1cc(-c2cnn(C3CCNCC3)c2)cnc1N)c1c(Cl)ccc(F)c1Cl` [Crizotinib, crizotinib] as the molecule, how does the progression-free survival (ROS1-rearranged NSCLC) read?
**A.** The progression-free survival was 19.2 month.

**Q.** And the response rate (ROS1-rearranged NSCLC)?
**A.** Its response rate is 72%.

**Q.** What about the “phosphorylation of ROS1 and ERK” value [6] of the same molecule?
**A.** Its value is “inhibits the phosphorylation of ROS1 and ERK”.

**Q.** And the IC50 (CUTO-3 cells; Homo sapiens, CUTO-3, read-out: IC50 inhibition of CUTO-3 cells)?
**A.** The IC50 was 462 nM.

**Q.** What about the IC50 (HCC78 NSCLC cell line; [11]) of the same molecule?
**A.** The IC50 was 1600 nM.

**Q.** Which “phosphorylation of ROS1 and ERK” value [5] does the source give for `CN1CCN(c2ccc(C(=O)Nc3n[nH]c4ccc(Cc5cc(F)cc(F)c5)cc34)c(NC3CCOCC3)c2)CC1` [Entrectinib, entrectinib] here?
**A.** Its value is “only effective at blocking activity of wild-type ROS1 signaling”.

**Q.** And the “phosphorylation of ROS1 and ERK” value [6]?
**A.** The value was “only effective at blocking activity of wild-type ROS1 signaling”.

**Q.** And the “phosphorylation of ROS1 and ERK” value [7]?
**A.** Its value is “only effective at blocking activity of wild-type ROS1 signaling”.

**Q.** And the IC50 (HCC78 NSCLC cell line; [11])?
**A.** Its IC50 is 450 nM.

**Q.** Which IC50 (HCC78 NSCLC cell line; [11]) does the source give for `CCc1cc2c(cc1N1CCC(N3CCOCC3)CC1)C(C)(C)c1[nH]c3cc(C#N)ccc3c1C2=O` [Alectinib] here?
**A.** Its IC50 is 750 nM.

**Q.** For `C[C@H]1Oc2cc(cnc2N)-c2c(nn(C)c2C#N)CN(C)C(=O)c2ccc(F)cc21` [PF-06463922], which “phosphorylation of ROS1 and ERK” value [5] is on record?
**A.** The value was “inhibited wild-type and L2026M mutant ROS1 autophosphorylation and ERK activation”.

**Q.** And the “phosphorylation of ROS1 and ERK” value [6]?
**A.** The value was “inhibited wild-type and L2026M mutant ROS1 autophosphorylation and ERK activation”.

**Q.** And the “phosphorylation of ROS1 and ERK” value [7]?
**A.** Its value is “little effect on signaling”.

**Q.** And the IC50 (HCC78 NSCLC cell line; read-out: IC50 inhibition of the HCC78 NSCLC cell line, proliferation)?
**A.** The IC50 was over 10000 nM.
